Data from ChEMBL document CHEMBL1128288, “7-Azetidinylquinolones as antibacterial agents. 3. Synthesis, properties and structure-activity relationships of the stereoisomers containing a 7-(3-amino-2-methyl-1-azetidinyl) moiety” (J Med Chem, 1995).
In brackets after ≈: the same amount, converted by molar mass.

Experiments:
[1] = Solubility at pH 7.4 buffer.; format: physicochemical
How it was run: (§1)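 Excess solid was shaken 24 h at 25 °C in water or in 0.05 M phosphate buffer pH 7.4, then filtered (0.22 µm) with the first portion discarded. The filtrate was diluted with 0.1 N HCl or NaOH and measured spectrophotometrically at the compound's absorbance maximum.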

[2] = Solubility in water was determined at 25 degrees Centigrade; format: physicochemical; how it was run: as §1
Bacillus cereus = test: In vitro antibacterial activity measured as minimum inhibitory concentration was evaluated on Bacillus cereus ATCC 11778 (Bc).; format: functional; settings: Bacillus cereus, ATCC 11778; read-out: MIC
How it was run: (§2)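 Serial 2-fold agar dilution in Mueller Hinton medium, run side by side with reference quinolones. Inoculum 10^5 cfu/mL; compound range 0.007–16 µg/mL.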

Bacillus subtilis = test: In vitro antibacterial activity measured as minimum inhibitory concentration was evaluated on Bacillus subtilis ATCC 6633(Bs).; format: functional; settings: Bacillus subtilis, ATCC 6633; read-out: MIC; how it was run: as §2
Enterobacter cloacae = test: In vitro antibacterial activity measured as minimum inhibitory concentration, was evaluated on Enterobacter cloacae ATCC 23355 (Ecl).; format: functional; settings: Enterobacter cloacae, ATCC 23355; read-out: MIC
Klebsiella pneumoniae = test: In vitro antibacterial activity measured as minimum inhibitory concentration was evaluated on klebsiella pneumoniae ATCC 10031 (Kp).; format: functional; settings: Klebsiella pneumoniae, ATCC 10031; read-out: MIC
How it was run: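 Serial 2-fold agar dilution in Mueller Hinton medium, run side by side with reference quinolones.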

Proteus vulgaris = test: In vitro antibacterial activity measured as minimum inhibitory concentration was evaluated on proteus vulgaris ATCC 8427 (Pv).; format: functional; settings: Proteus vulgaris, ATCC 8427; read-out: MIC; how it was run: as §2
Pseudomonas aeruginosa [3] = test: In vitro antibacterial activity measured as minimum inhibitory concentration was evaluated on Pseudomonas aeruginosa ATCC 10145 (Pa).; format: functional; settings: Pseudomonas aeruginosa, ATCC 10145; read-out: MIC; how it was run: as §2
Staphylococcus aureus [4] = test: In vitro antibacterial activity measured as minimum inhibitory concentration was evaluated on Staphylococcus aureus ATCC 25178 (Sa).; format: functional; settings: Staphylococcus aureus, ATCC 25178; read-out: MIC; how it was run: as §2
[5] = test system: Staphylococcus epidermidis; test: In vitro antibacterial activity measured as minimum inhibitory concentration was evaluated on Staphylococcus epidermidis ATCC 155-1 (Se).; format: functional; settings: Staphylococcus epidermidis, ATCC 155-1; read-out: MIC; how it was run: as §2
Enterococcus faecalis = test: In vitro antibacterial activity measured as minimum inhibitory concentration was evaluated on Streptococcus faecalis ATCC 10541 (Sf).; format: functional; settings: Enterococcus faecalis, ATCC 10541; read-out: MIC; how it was run: as §2
Escherichia coli [6] = test: In vitro antibacterial activity measured as minimum inhibitory concentration, was evaluated on Escherichia coli ATCC 23559(Ec).; format: functional; settings: Escherichia coli, ATCC 23559; read-out: MIC; how it was run: as §2
Morganella morganii = test: In vitro antibacterial activity measured as minimum inhibitory concentration was evaluated on morganella morganii ATCC 8019 (Mm).; format: functional; settings: Morganella morganii, ATCC 8019; read-out: MIC; how it was run: as §2
[7] = mouse, in vivo, po, 50 mg/kg
Pseudomonas aeruginosa [8] = test: In vivo efficacy as ED50 against Pseudomonas aeruginosa HS-116 by oral administration in mice.; format: functional; settings: Pseudomonas aeruginosa, po; read-out: ED50
How it was run: (§3)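 Mice, 4 groups of 10, infected intraperitoneally with slightly more than the LD100 of the organism. A single oral dose was given immediately after infection, with four doses (one per group) chosen from in vitro activity. Survival was scored after one week. ED50 (total dose, mg/kg, protecting 50%) was interpolated among group survival rates.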

Staphylococcus aureus [9] = test: In vivo efficacy as ED50 against Staphylococcus aureus HS-93 by oral administration in mice.; format: functional; settings: Staphylococcus aureus, po; read-out: ED50; how it was run: as §3
Escherichia coli [10] = test: In vivo efficacy as ED50 against Escherichia coli HM-42 by oral administration in mice.; format: functional; settings: Escherichia coli, po; read-out: ED50; how it was run: as §3

| solubility [1] | solubility [2] | MIC (Bacillus cereus) | MIC (Bacillus subtilis) | MIC (Enterobacter cloacae) | MIC (Klebsiella pneumoniae) | MIC (Proteus vulgaris) | MIC (Pseudomonas aeruginosa [3]) | MIC (Staphylococcus aureus [4]) | MIC [5] | MIC (Enterococcus faecalis) | MIC (Escherichia coli [6]) | MIC (Morganella morganii) | AUC [7] | SMILES | ED50 (Pseudomonas aeruginosa [8]) | ED50 (Staphylococcus aureus [9]) | ED50 (Escherichia coli [10]) |
| --- | --- | --- | --- | --- | --- | --- | --- | --- | --- | --- | --- | --- | --- | --- | --- | --- | --- |
| > 500 µg/mL | > 500 µg/mL | 1 µg/mL (≈ 2.48 µM) | 0.12 µg/mL (≈ 0.297 µM) | 0.12 µg/mL (≈ 0.297 µM) | 0.06 µg/mL (≈ 0.149 µM) | 1 µg/mL (≈ 2.48 µM) | 8 µg/mL (≈ 19.8 µM) | 0.5 µg/mL (≈ 1.24 µM) | 0.5 µg/mL (≈ 1.24 µM) | 8 µg/mL (≈ 19.8 µM) | 0.12 µg/mL (≈ 0.297 µM) | 0.5 µg/mL (≈ 1.24 µM) | 28800 ng·h/mL | C[C@H](N)C(=O)N[C@@H]1CN(c2nc3c(cc2F)c(=O)c(C(=O)O)cn3C2CC2)[C@H]1C |  |  |  |
|  |  | 0.015 µg/mL (≈ 0.0412 µM) | 0.015 µg/mL (≈ 0.0412 µM) | 0.015 µg/mL (≈ 0.0412 µM) | 0.015 µg/mL (≈ 0.0412 µM) | 0.06 µg/mL (≈ 0.165 µM) | 0.12 µg/mL (≈ 0.329 µM) | 0.015 µg/mL (≈ 0.0412 µM) | 0.015 µg/mL (≈ 0.0412 µM) | 0.12 µg/mL (≈ 0.329 µM) | 0.015 µg/mL (≈ 0.0412 µM) | 0.015 µg/mL (≈ 0.0412 µM) | 11400 ng·h/mL | C[C@@H]1[C@@H](N)CN1c1c(F)c(N)c2c(=O)c(C(=O)O)cn(C3CC3)c2c1F | 96 mg/kg | 11.4 mg/kg | 4.1 mg/kg |
| > 500 µg/mL | > 500 µg/mL | 1 µg/mL (≈ 2.48 µM) | 0.5 µg/mL (≈ 1.24 µM) | 4 µg/mL (≈ 9.92 µM) | 8 µg/mL (≈ 19.8 µM) | 8 µg/mL (≈ 19.8 µM) | 16 µg/mL (≈ 39.7 µM) | 1 µg/mL (≈ 2.48 µM) | 0.25 µg/mL (≈ 0.62 µM) | 1 µg/mL (≈ 2.48 µM) | 1 µg/mL (≈ 2.48 µM) | 8 µg/mL (≈ 19.8 µM) | 0 ng·h/mL | C[C@@H]1[C@@H](NC(=O)[C@@H](C)N)CN1c1nc2c(cc1F)c(=O)c(C(=O)O)cn2C1CC1 |  |  |  |
| > 500 µg/mL | > 500 µg/mL | 0.12 µg/mL (≈ 0.269 µM) | 0.12 µg/mL (≈ 0.269 µM) | 0.12 µg/mL (≈ 0.269 µM) | 0.06 µg/mL (≈ 0.135 µM) | 0.25 µg/mL (≈ 0.561 µM) | 8 µg/mL (≈ 18 µM) | 0.25 µg/mL (≈ 0.561 µM) | 0.25 µg/mL (≈ 0.561 µM) | 2 µg/mL (≈ 4.49 µM) | 0.06 µg/mL (≈ 0.135 µM) | 0.25 µg/mL (≈ 0.561 µM) | 24900 ng·h/mL | CC(C)C[C@H](N)C(=O)N[C@@H]1CN(c2nc3c(cc2F)c(=O)c(C(=O)O)cn3C2CC2)[C@H]1C | 63 mg/kg | 9.4 mg/kg | 2 mg/kg |
| > 500 µg/mL | > 500 µg/mL | 0.5 µg/mL (≈ 0.995 µM) | 0.25 µg/mL (≈ 0.498 µM) | 1 µg/mL (≈ 1.99 µM) | 0.25 µg/mL (≈ 0.498 µM) | 8 µg/mL (≈ 15.9 µM) | 16 µg/mL (≈ 31.8 µM) | 0.5 µg/mL (≈ 0.995 µM) | 0.5 µg/mL (≈ 0.995 µM) | 4 µg/mL (≈ 7.96 µM) | 0.5 µg/mL (≈ 0.995 µM) | 4 µg/mL (≈ 7.96 µM) |  | CCC[C@H](N)C(=O)N[C@@H]1CN(c2cc3c(cc2F)c(=O)c(C(=O)O)cn3-c2ccc(F)cc2F)[C@H]1C |  |  |  |
|  |  | 0.06 µg/mL (≈ 0.173 µM) | 0.015 µg/mL (≈ 0.0432 µM) | 0.015 µg/mL (≈ 0.0432 µM) | 0.015 µg/mL (≈ 0.0432 µM) | 0.06 µg/mL (≈ 0.173 µM) | 0.25 µg/mL (≈ 0.72 µM) | 0.015 µg/mL (≈ 0.0432 µM) | 0.015 µg/mL (≈ 0.0432 µM) | 0.12 µg/mL (≈ 0.345 µM) | 0.015 µg/mL (≈ 0.0432 µM) | 0.015 µg/mL (≈ 0.0432 µM) | 2300 ng·h/mL | CC1C(N)CN1c1c(F)cc2c(=O)c(C(=O)O)cn3c2c1OC[C@@H]3C (single isomer, unassigned) | 26 mg/kg | 6.9 mg/kg | 5.9 mg/kg |
| 5.9 µg/mL (≈ 14.6 µM) | 8 µg/mL (≈ 19.8 µM) |  | 0.06 µg/mL (≈ 0.149 µM) |  | 0.06 µg/mL (≈ 0.149 µM) |  | 1 µg/mL (≈ 2.48 µM) |  |  |  | 0.06 µg/mL (≈ 0.149 µM) |  | 28400 ng·h/mL | C[C@H]1[C@H](N)CN1c1cc2c(cc1F)c(=O)c(C(=O)O)cn2-c1ccc(F)cc1F (single isomer, unassigned) [CETEFLOXACIN] | 64 mg/kg | 7 mg/kg | 4 mg/kg |
